The text below walks through data of ChEMBL document CHEMBL1156478, “Loss of huntingtin function complemented by small molecules acting as repressor element 1/neuron restrictive silencer element silencer modulators” (J Biol Chem, 2007).

Assay [1] relates to ST14A. The experiment in a line: Induction of REST/NRSF-coupled repression of luciferase tagged rat RE1/NRSE BDNF promoter activity expressed in ST14A cells at 5 nM assessed as increase in luciferase activity. The class given is cell-based. The procedure, abridged:
(§1)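 ST14A rat neural cells stably carrying RE1/NRSE(BDNF)-luciferase reporter (DiaNRSE-Luc8 clone), grown in DMEM/10% heat-inactivated FBS at 33 °C, 5% CO2. Compounds from 10 mM DMSO stocks added to cells plated the day before; 72 h exposure in 96-well format, triplicate. Firefly luciferase read after luciferin, expressed as RLU per µg protein (BCA) relative to untreated cells.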

Assay [2] has as its system ST14A. Put plainly: Induction of REST/NRSF-coupled repression of luciferase tagged rat RE1/NRSE BDNF promoter activity expressed in ST14A cells at 10 nM assessed as increase in luciferase activity. Format: cell-based. Put shortly: as §1
Assay [3] relates to ST14A. Put plainly: Increase in REST/NRSF mRNA expression in rat ST14A cells after 72 hrs by RT-PCR relative to control. The class given is functional, cell-based. The procedure, abridged:
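REST/NRSF transcript by SYBR Green real-time PCR after 72 h exposure: 95 °C 3 min, then 45 × (95 °C 30 s, 60 °C 30 s, 72 °C 30 s), melt curve 55–94 °C; normalized to β-actin, fold over untreated; triplicate reactions.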

For assay [4], the system named is ST14A. The experiment in a line: Increase in E2F1 mRNA expression in rat ST14A cells after 72 hrs by RT-PCR relative to control. The class given is functional, cell-based. Put shortly: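 E2F1 SYBR Green real-time PCR after 72 h exposure: 95 °C 10 min, then 40 × (95 °C 15 s, 60 °C 1 min), fluorescence read at 60 °C, melt curve 55–94 °C; normalized to β-actin, fold over untreated cells; triplicate reactions.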

The nature of assay [5]: (§2) […] of REST/NRSF-coupled repression of luciferase tagged rat RE1/NRSE BDNF promoter activity expressed in ST14A cells assessed as increase in luciferase activity. Format: cell-based. The procedure, abridged:
(§3)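 Stable ST14A clone carrying RE1/NRSE(BDNF)-firefly luciferase, selected for DN:REST responsiveness; cells in 96 wells exposed after adhesion to compounds (DMSO, 10 mM stock) in triplicate, 72 h; luciferin added, luminescence expressed as RLU per µg protein (BCA), relative to untreated; EC50 from dose–response.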

For another assay, the system named is neural. Put plainly: Increase in BDNF protein expression in neural cells overexpressing huntingtin mutant gene after 72 hrs by ELISA relative to control. The class given is functional, cell-based. The procedure, abridged:
(§4)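 BDNF protein after 72 h compound exposure: lysis in Tris-HCl pH 7.5, 150 mM NaCl, 1% Triton X-100, 10% glycerol, EDTA/EGTA, protease inhibitors; homogenized, sonicated, centrifuged 15 min at 4 °C; supernatant assayed by BDNF immunoassay, normalized to BCA total protein; fold over untreated cells.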

Assay [6] can be described thus: Increase in BDNF protein expression in […]/HdhQ11 cells expressing homozygous mutant huntingtin gene at 50 nM after 72 hrs by ELISA relative to control. The class given is functional. Put shortly: as §4
(In general: In an ELISA, binding on a coated surface is turned into a signal by an enzyme label.)

For assay [7], the system named is ST14A. The experiment in a line: Increase in BDNF protein expression in rat ST14A cells expressing RE1/NRSE BDNF promoter after 72 hrs by ELISA relative to control. Format: functional, cell-based. The procedure, abridged:
as §4

Assay [8] deals with ST14A. Put plainly: Increase in BDNF mRNA expression in rat ST14A cells expressing RE1/NRSE BDNF promoter after 72 hrs by RT-PCR relative to control. Format: functional, cell-based. Put shortly: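 Cells treated 72 h; total RNA (1 µg) reverse transcribed, three independent reactions per RNA stock, triplicate SYBR Green real-time PCR with 25 ng cDNA, 0.2 µM primers; BDNF cycling 95 °C 10 min then 40 × (95 °C 10 s, 56 °C 10 s, 72 °C 20 s), melt-curve check; normalized to β-actin, fold over untreated; three independent experiments.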

Assay [9] has as its system ST14A. The experiment in a line: […] of REST/NRSF-coupled repression of luciferase tagged rat RE1/NRSE BDNF promoter activity expressed in ST14A cells at 75 nM assessed as increase in luciferase activity. Format: cell-based. The procedure, abridged: as §3
Assay [10] relates to ST14A. Put plainly: Increase in RE1/NRSE promoter regulated synapsin I mRNA expression in rat ST14A cells at 200 nM after 72 hrs by RT-PCR relative to control. Format: functional, cell-based. Put shortly: (§5)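 72 h exposure; SYBR Green real-time PCR for synapsin I and M4: 95 °C 3 min, then 40 × (95 °C 30 s, 58 °C 30 s, 72 °C 30 s), melt curve 55–94 °C; normalized to β-actin, fold over untreated; triplicate reactions.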

Assay [11] has as its system ST14A. The experiment in a line: Increase in RE1/NRSE promoter regulated muscarinic M4 receptor mRNA expression in rat ST14A cells at 200 nM after 72 hrs by RT-PCR relative to control. Format: functional, cell-based. The procedure, abridged:
as §5

The test system of assay [12] is STHdhQ11/HdhQ11. Put plainly: Effect on REST/NRSF translocation in mouse STHdhQ11/HdhQ11 cells expressing homozygous mutant huntingtin gene.
The subject of assay [13] is ST14A. The description is as §2. The class given is cell-based. Put shortly:
as §3

Assay [14] in a line: Increase in BDNF protein expression in […]/HdhQ11 cells expressing homozygous mutant huntingtin gene at 200 nM after 72 hrs by ELISA relative to control. Format: functional. The procedure, abridged:
as §4

The species named for the next assay is Mus musculus. The experiment in a line: Effect on cell proliferation of stress-exposed mouse STHdhQ11/HdhQ11 cells expressing homozygous mutant huntingtin gene assessed as BrdUrd incorporation.
Assay [15] has as its system STHdhQ11/HdhQ11. Put plainly: Increase in cell viability of stress-exposed […]/HdhQ11 cells expressing homozygous mutant huntingtin gene at 25 nM after 48 hrs by MTT assay. Format: functional, cell-based. Put shortly:
(§6)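 Cells plated at 80,000/well in triplicate, 24 h at 33 °C, washed, switched to serum-deprived medium at 37 °C as stress, with or without compound; MTT read 48 h after treatment, formazan at 560 nm after 1 h at 37 °C; three independent experiments.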
(Tetrazolium dyes change colour on reduction, which living cells bring about.)

Assay [16] is described as follows: Increase in cell viability of stress-exposed […]/HdhQ11 cells expressing homozygous mutant huntingtin gene at 50 nM after 48 hrs by MTT assay. Format: functional. Put shortly:
as §6

Assay [17] deals with ST14A. Put plainly: […] of REST/NRSF-coupled repression of luciferase tagged rat RE1/NRSE BDNF promoter activity expressed in ST14A cells at 25 nM assessed as increase in luciferase activity. Format: cell-based. To be noted: TDE = time-dependent effect.

Active and inactive are the calls of the source. No cut-off for these calls is given here.

As for `O=C(O)CC[N+](=O)[O-]`, the result in the assay on ST14A [1] and in the assay on ST14A [2] was inactive.

Take `CN[C@@H]1C[C@H]2O[C@@](C)([C@@H]1OC)n1c3ccccc3c3c4c(c5c6ccccc6n2c5c31)C(=O)NC4`: in the assay with ST14A [2], the outcome was inactive.

For the compound `O=C(CCCCCCC(=O)Nc1ccccc1)NO`, the result in the assay on ST14A [3] and in the assay on ST14A [4] was Active.

Usually EC50 stands for the concentration at which the effect is half-maximal. As to `Cc1nc2ncccn2c1-c1csc(Nc2ccc(N(C)C)cc2)n1`, in assay [5], the EC50 is 20 nM. For the same compound, the result in the assay on neural, in the assay with ST14A [9], with ST14A [10] and in the assay on ST14A [11] was Active. Moreover, the “fold change (FC)” value in assay [6] was 1.6. The Activity result in the assay with ST14A [7] and in the assay on ST14A [8] was “Dose-dependent effect” in each case. The result with ST14A [3], in the assay on ST14A [4] and in the assay with STHdhQ11/HdhQ11 [12] was inactive.

Consider `CC(/C=C/C(=O)NO)=C\[C@@H](C)C(=O)c1ccc(N(C)C)cc1`, for which, in the assay with ST14A [13], the Activity entry was “Dose-dependent effect”. In addition, the result with ST14A [9] was Active.

In the case of `Cc1ccn2c(-c3csc(Nc4ccc(N(C)C)cc4)n3)c(C)nc2c1`, in assay [5], the EC50 amounted to 20 nM. The outcome with neural, with ST14A [9], in the assay with STHdhQ11/HdhQ11 [15], with ST14A [10] and in the assay with ST14A [11] was Active. Further, the “fold change (FC)” value in assay [14] stood at 2. Also, the Activity result with ST14A [7] was “Dose-dependent effect”; in the assay on ST14A [8], “Dose-dependent effect”; in [16], 17%. Also, the outcome in the assay on ST14A [3], in the assay listed under Mus musculus, in the assay on ST14A [4] and with STHdhQ11/HdhQ11 [12] was inactive.

As to `COc1ccc(Nc2nc(-c3c(C)nc4cc(C)ccn34)cs2)cc1`, the Activity result in the assay with ST14A [13] was “Dose-dependent effect”; in the assay on ST14A [7], “Dose-dependent effect”; in the assay with ST14A [8], “Dose-dependent effect”; in the assay with ST14A [17] it was “tde”. For the same compound, the EC50 in assay [5] amounted to 12 nM. Also, the outcome with neural, in the assay on ST14A [9], with ST14A [10] and with ST14A [11] was Active. Moreover, the “fold change (FC)” value in assay [14] is given as 2. Also, the outcome in the assay with ST14A [3], in the assay on ST14A [4] and in the assay on STHdhQ11/HdhQ11 [12] was inactive.
